Data from ChEMBL document CHEMBL1152975, “Design and synthesis of orally bioavailable serum and glucocorticoid-regulated kinase 1 (SGK1) inhibitors” (Bioorg Med Chem Lett, 2009).

Experiments:
[1] = Plasma clearance in rat by cassette dosing; type: ADME, organism-based
Outline: (§1)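 Rats were given a cassette of four compounds as one mixture, dosed iv and orally. Clearance, Vdss and terminal half-life come from the iv arm; oral AUC0–t and dose-normalized AUC0–t come from the oral arm.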

[2] = Volume of distribution at steady state in rat by cassette dosing; type: ADME, organism-based; conditions: in vivo, read-out: Vdss; outline: as §1
[3] = Terminal half life in iv dosed rat by cassette dosing; type: ADME, organism-based; conditions: in vivo, read-out: beta t1/2; outline: as §1
[4] = AUC (0 to t) in po dosed rat by cassette dosing; type: ADME, organism-based; conditions: plasma; outline: as §1
Rattus norvegicus [5] = experiment: Dose normalized AUC (0 to t) in po dosed rat by cassette dosing; type: ADME, organism-based; conditions: in vivo; outline: as §1
[6] = molecular target: T1, Serine/threonine-protein kinase Sgk1 (Homo sapiens, UniProt O00141); experiment: Inhibition of SGK1 by fluorescence polarization assay
T1 sequence (O00141 whole entry): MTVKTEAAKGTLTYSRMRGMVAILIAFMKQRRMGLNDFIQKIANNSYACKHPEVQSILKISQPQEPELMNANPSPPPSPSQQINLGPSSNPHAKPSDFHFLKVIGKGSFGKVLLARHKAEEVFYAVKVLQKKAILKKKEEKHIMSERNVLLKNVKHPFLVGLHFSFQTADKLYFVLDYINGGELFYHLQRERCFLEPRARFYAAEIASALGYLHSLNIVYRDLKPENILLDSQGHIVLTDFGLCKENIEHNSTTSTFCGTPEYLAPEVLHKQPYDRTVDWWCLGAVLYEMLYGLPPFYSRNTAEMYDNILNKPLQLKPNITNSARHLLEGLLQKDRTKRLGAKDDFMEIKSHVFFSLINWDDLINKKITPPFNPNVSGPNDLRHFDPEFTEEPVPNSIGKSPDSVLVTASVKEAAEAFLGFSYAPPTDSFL

[7] = molecular target: T1, Serine/threonine-protein kinase Sgk1; experiment: Inhibition of SGK1-mediated epithelial sodium channel activity in human M-1 cells assessed as short circuit current by whole cell electrophysiological transepithelial experiment; type: cell-based
[8] = Dissociation constant, pKa of the compound; type: physicochemical
[9] = Plasma clearance in rat by discrete study; type: ADME, organism-based
Outline: (§2)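 Each compound was dosed on its own (discrete study) to rats, iv and orally. Clearance, Vdss and terminal half-life come from the iv arm; oral AUC0–t and dose-normalized AUC0–t come from the oral arm.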

[10] = Volume of distribution at steady state in rat by discrete study; type: ADME, organism-based; conditions: in vivo, read-out: Vdss; outline: as §2
[11] = Terminal half life in iv dosed rat by discrete study; type: ADME, organism-based; conditions: in vivo, read-out: beta t1/2; outline: as §2
[12] = AUC (0 to t) in po dosed rat by discrete study; type: ADME, organism-based; conditions: plasma; outline: as §2
Rattus norvegicus [13] = experiment: Dose normalized AUC (0 to t) in po dosed rat by discrete study; type: ADME, organism-based; conditions: in vivo; outline: as §2

SMILES	clearance [1] [mL/min/kg]	Vd [2] [L/kg]	half-life [3] [h]	AUC(0-t) [4] [ng·h/mL]	AUC (Rattus norvegicus [5]) [ng·h/mL/mg/kg]	IC50 [6] [nM]	IC50 [7] [nM]	also measured
O=C(O)c1ccc(-c2c[nH]c3ncc(-c4ccccc4)cc23)cc1C1CCCC1 [GSK-650394]	25.7	0.77	1.58	313	134			
O=C(O)c1ccc(-c2c[nH]c3ncc(-c4ccccc4)cc23)cc1							1300	pKa [8]: 4.2; clearance [9]: 64.4 mL/min/kg; Vd [10]: 8.8 L/kg; half-life [11]: 9.4 h; AUC(0-t) [12]: 392 ng·h/mL; AUC (Rattus norvegicus [13]): 154 ng·h/mL/mg/kg
O=C(O)Cc1ccc(-c2c[nH]c3ncc(-c4ccc5ccccc5c4)cc23)cc1							880	clearance [9]: 21.3 mL/min/kg; Vd [10]: 1.3 L/kg; half-life [11]: 4.22 h; AUC(0-t) [12]: 467 ng·h/mL; AUC (Rattus norvegicus [13]): 225 ng·h/mL/mg/kg
NCc1ccc(-c2c[nH]c3ncc(-c4ccccc4)cc23)cc1						400		
CC(=O)c1ccc(-c2c[nH]c3ncc(-c4ccccc4)cc23)cc1						5000		
COC(=O)c1ccc(-c2c[nH]c3ncc(-c4ccccc4)cc23)cc1						3160		
c1ccc(-c2cnc3[nH]cc(-c4ccc(-c5nnn[nH]5)cc4)c3c2)cc1						160		pKa [8]: 4.9

Further compounds by falling IC50 [6], results first:

clearance [1] [mL/min/kg]	Vd [2] [L/kg]	half-life [3] [h]	AUC(0-t) [4] [ng·h/mL]	AUC (Rattus norvegicus [5]) [ng·h/mL/mg/kg]	IC50 [6] [nM]	IC50 [7] [nM]	SMILES	also measured
					125		CC(C(=O)O)c1ccc(-c2c[nH]c3ncc(-c4ccc5ccccc5c4)cc23)cc1 (centres undefined)	
4.32	0.67	4.4	4170	2100	63	870	CC(C)(C(=O)O)c1ccc(-c2c[nH]c3ncc(-c4ccc5ccccc5c4)cc23)cc1	
					50	1460	CC(C)(C(=O)O)c1ccc(-c2c[nH]c3ncc(-c4ccccc4)cc23)cc1	
6.56	2.5	8.13	1910	905	40	2000	CC(C)(C(=O)O)c1ccc(-c2c[nH]c3ncc(-c4cccc(C#N)c4)cc23)cc1	
9.4	0.43	1.62	1500	600	20	710	CCc1cc(-c2c[nH]c3ncc(-c4ccccc4)cc23)ccc1C(=O)O	
21.9	0.62	1.17	373	176	5	580	CC(C)Cc1cc(-c2c[nH]c3ncc(-c4ccccc4)cc23)ccc1C(=O)O	
